Activity calls are given as the source filed them. The calls are words filed in the database; no cut-off is given here.
Tests used:
[1] = target: Protein cereblon/Dynein light chain Tctex-type 1 (Homo sapiens) (UniProt Q96SW2+P63172); test: Protac activity at CRBN/DYNLT1 in human BxPC-3 cells assessed as DYNLT1 degradation incubated for 16 hrs by proteomic analysis; assay type: cell-based
How it was run: (§1)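 TMT 10plex proteomics. […] Samples (75 μg) were reduced with DTT, alkylated with 2-chloroacetamide, acetone-precipitated, trypsin-digested overnight at 37 °C and TMT-labeled for LC-MS/MS relative quantitation.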

[2] = target: Protein cereblon/E3 ubiquitin-protein ligase SHPRH (Homo sapiens) (UniProt Q96SW2+Q149N8); test: Protac activity at CRBN/SHPRH in human BxPC-3 cells assessed as SHPRH degradation incubated for 16 hrs by proteomic analysis; assay type: cell-based; how it was run: as §1
Protein cereblon/E3 ubiquitin-protein ligase SHPRH (Homo sapiens), sequence (Q149N8 whole entry, looked up): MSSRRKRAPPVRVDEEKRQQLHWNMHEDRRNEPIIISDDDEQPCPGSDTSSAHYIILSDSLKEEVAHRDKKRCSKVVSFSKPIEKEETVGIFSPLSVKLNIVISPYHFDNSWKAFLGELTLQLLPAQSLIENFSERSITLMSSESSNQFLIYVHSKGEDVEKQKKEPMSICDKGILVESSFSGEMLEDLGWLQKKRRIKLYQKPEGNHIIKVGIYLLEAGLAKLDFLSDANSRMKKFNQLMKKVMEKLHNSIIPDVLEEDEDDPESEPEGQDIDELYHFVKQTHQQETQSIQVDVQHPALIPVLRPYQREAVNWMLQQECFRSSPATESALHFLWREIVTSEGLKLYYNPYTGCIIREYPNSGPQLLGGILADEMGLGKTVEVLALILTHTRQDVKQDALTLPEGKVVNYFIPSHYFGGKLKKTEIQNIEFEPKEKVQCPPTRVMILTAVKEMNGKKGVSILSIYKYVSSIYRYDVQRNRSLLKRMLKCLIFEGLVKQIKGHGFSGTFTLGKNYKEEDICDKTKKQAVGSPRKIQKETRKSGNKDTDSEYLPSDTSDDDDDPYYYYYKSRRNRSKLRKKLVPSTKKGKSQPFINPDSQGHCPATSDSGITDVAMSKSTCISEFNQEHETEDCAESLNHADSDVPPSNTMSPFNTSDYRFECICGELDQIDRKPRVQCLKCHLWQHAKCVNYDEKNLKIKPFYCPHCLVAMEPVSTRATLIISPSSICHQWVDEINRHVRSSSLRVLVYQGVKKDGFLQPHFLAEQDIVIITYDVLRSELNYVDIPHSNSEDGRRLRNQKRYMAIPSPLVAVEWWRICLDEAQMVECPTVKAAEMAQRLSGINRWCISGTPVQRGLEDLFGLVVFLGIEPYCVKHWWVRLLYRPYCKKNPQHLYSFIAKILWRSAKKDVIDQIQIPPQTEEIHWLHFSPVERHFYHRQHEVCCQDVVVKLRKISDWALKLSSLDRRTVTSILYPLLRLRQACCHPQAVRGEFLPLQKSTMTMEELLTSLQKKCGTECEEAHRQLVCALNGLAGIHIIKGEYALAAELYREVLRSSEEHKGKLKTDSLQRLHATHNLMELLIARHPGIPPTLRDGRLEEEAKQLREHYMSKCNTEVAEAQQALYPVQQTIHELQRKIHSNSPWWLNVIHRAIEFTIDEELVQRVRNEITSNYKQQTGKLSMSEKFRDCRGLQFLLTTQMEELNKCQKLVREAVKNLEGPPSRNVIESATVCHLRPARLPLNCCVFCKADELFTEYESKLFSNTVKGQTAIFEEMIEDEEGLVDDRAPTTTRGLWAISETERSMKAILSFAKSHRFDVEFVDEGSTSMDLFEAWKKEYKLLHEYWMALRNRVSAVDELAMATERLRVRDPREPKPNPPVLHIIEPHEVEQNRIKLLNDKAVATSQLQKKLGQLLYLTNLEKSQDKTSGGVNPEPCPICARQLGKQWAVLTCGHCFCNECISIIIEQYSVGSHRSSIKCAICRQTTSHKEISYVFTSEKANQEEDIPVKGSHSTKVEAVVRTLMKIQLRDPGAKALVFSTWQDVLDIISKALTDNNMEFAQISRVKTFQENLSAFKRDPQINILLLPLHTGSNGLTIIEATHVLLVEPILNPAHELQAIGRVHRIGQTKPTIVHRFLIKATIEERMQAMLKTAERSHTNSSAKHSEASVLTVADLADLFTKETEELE
Protein cereblon/E3 ubiquitin-protein ligase SHPRH (Homo sapiens), sequence (Q96SW2 whole entry, looked up): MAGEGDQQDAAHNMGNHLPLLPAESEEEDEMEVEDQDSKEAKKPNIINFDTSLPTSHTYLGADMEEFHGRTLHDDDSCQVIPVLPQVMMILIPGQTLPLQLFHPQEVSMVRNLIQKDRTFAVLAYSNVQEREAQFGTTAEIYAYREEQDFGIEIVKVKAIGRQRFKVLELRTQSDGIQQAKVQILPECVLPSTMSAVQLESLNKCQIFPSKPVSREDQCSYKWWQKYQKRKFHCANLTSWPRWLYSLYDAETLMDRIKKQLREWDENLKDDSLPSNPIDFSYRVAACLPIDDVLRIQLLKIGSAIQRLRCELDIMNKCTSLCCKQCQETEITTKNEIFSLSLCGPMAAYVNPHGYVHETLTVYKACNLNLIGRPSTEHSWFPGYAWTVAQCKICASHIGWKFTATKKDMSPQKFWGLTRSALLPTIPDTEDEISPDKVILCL

[3] = target: Signal transducer and activator of transcription 3 (Homo sapiens) (UniProt P40763); test: Inhibition of STAT3 phosphorylation in human BxPC-3 cells at 1 uM after 16 hrs by western blot analysis; assay type: cell-based
Signal transducer and activator of transcription 3 (Homo sapiens), sequence (P40763 whole entry): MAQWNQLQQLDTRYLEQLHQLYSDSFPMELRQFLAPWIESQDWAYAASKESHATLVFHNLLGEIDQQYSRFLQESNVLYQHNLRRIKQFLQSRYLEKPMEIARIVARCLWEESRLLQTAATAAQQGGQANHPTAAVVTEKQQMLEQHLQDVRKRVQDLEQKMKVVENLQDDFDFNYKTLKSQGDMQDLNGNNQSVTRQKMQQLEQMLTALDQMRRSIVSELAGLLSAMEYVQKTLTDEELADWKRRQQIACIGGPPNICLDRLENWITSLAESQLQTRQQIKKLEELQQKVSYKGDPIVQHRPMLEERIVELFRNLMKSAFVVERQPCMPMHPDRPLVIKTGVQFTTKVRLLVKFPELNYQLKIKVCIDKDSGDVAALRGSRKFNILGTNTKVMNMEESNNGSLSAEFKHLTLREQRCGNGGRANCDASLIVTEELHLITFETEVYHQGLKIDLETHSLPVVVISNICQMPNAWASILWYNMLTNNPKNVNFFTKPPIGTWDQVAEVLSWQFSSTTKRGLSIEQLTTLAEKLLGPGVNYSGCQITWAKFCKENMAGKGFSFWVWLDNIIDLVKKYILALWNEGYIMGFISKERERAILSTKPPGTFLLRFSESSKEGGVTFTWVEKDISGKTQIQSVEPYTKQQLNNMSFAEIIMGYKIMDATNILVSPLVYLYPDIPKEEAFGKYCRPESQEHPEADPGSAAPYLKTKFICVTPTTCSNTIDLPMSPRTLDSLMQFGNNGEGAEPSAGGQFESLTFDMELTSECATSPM
How it was run: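 Cells were seeded in 6-well plates (BxPC-3 500 × 10^3, MIA PaCa-2 200 × 10^3 cells/well) and exposed to compound for 16 h. Lysis was at 4 °C by sonication in Tris/NaCl/Triton/SDS buffer, pH 7.4, with protease and phosphatase inhibitors. Lysates were run on SDS-PAGE, transferred to PVDF and probed for STAT3, pSTAT3 and NQO1 with GAPDH as loading control. Immunoblots were imaged on an Odyssey system.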

[4] = Upregulation of AFF1 protein levels in human BxPC-3 cells incubated for 16 hrs by proteomic analysis; assay type: functional
How it was run: (§2)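 BxPC-3 cells exposed 16 h in triplicate (control, PROTAC) or duplicate (other arms); lysed in RIPA at 4 °C, 75 μg protein per sample. Reduced with DTT (1 h, 55 °C), alkylated with 2-chloroacetamide, acetone-precipitated, trypsin-digested overnight at 37 °C, TMT 10plex labelled, relative quantitation by LC-tandem MS.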

[5] = target: Protein cereblon/Kunitz-type protease inhibitor 1 (Homo sapiens) (UniProt Q96SW2+O43278); test: Protac activity at CRBN/SPINT1 in human BxPC-3 cells assessed as SPINT1 degradation incubated for 16 hrs by proteomic analysis; assay type: cell-based; how it was run: as §1
Protein cereblon/Kunitz-type protease inhibitor 1 (Homo sapiens), sequence (O43278 whole entry, looked up): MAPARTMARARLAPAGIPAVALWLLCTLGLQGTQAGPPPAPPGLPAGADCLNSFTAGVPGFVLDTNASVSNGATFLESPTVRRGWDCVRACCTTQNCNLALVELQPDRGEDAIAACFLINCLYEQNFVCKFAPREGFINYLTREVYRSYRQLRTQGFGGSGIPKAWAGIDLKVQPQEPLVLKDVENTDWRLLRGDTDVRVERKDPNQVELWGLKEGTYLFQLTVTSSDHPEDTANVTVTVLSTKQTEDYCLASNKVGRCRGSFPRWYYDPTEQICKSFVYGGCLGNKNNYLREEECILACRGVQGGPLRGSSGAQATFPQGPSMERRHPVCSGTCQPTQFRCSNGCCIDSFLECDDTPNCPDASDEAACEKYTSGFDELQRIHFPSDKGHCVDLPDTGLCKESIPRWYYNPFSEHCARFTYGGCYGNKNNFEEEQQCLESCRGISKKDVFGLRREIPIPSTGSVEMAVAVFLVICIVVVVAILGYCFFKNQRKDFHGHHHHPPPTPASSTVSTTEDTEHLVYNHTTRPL
Protein cereblon/Kunitz-type protease inhibitor 1 (Homo sapiens), sequence (Q96SW2 whole entry, looked up): as the sequence (Q96SW2 whole entry, looked up) above

[6] = target: Protein cereblon/Transmembrane protease serine 4 (Homo sapiens) (UniProt Q9NRS4+Q96SW2); test: Protac activity at CRBN/TMPRSS4 in human BxPC-3 cells assessed as TMPRSS4 degradation incubated for 16 hrs by proteomic analysis; assay type: cell-based; how it was run: as §2
[7] = Upregulation of AP-1 protein levels in human BxPC-3 cells incubated for 16 hrs by proteomic analysis; assay type: functional; how it was run: as §2
[8] = target: Protein cereblon/E3 ubiquitin-protein ligase DTX3L (Homo sapiens) (UniProt Q96SW2+Q8TDB6); test: Protac activity at CRBN/DTX3L in human BxPC-3 cells assessed as DTX3L degradation incubated for 16 hrs by proteomic analysis; assay type: cell-based; how it was run: as §1
[9] = Upregulation of MPV17 protein levels in human BxPC-3 cells incubated for 16 hrs by proteomic analysis; assay type: functional; how it was run: as §2
BXPC-3 [10] = test: Inhibition of colony formation in human BxPC-3 cells assessed as reduction in colony formation at 0.06 to 0.5 uM incubated for 7 to 10 days in presence of NQO1 inhibitor dicoumarol; conditions: dose 0.06-0.5 µM
[11] = Upregulation of AKR1C2 protein levels in human BxPC-3 cells incubated for 16 hrs by proteomic analysis; assay type: functional; how it was run: as §2
[12] = target: Protein cereblon/E3 ubiquitin-protein ligase ZFP91 (Homo sapiens, UniProt Q96SW2+Q96JP5); test: Protac activity at CRBN/ZFP91 in human BxPC-3 cells assessed as induction of ZF91 degradation at 1 uM incubated for 16 hrs by western blot analysis; assay type: cell-based
How it was run: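 BxPC-3 cells treated for 4, 16 or 24 h across a concentration series. ZFP91 immunoblotted against GAPDH; bands quantified by densitometry, DC50 calculated from dose-response curves of the densitometry.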

[13] = target: Protein cereblon/Melanoma-associated antigen D1 (Homo sapiens) (UniProt Q96SW2+Q9Y5V3); test: Protac activity at CRBN/MAGED1 in human BxPC-3 cells assessed as MAGED1 degradation incubated for 16 hrs by proteomic analysis; assay type: cell-based; how it was run: as §1
[14] = target: Protein cereblon/Apoptosis-stimulating of p53 protein 2 (Homo sapiens) (UniProt Q96SW2+Q13625); test: Protac activity at CRBN/TP53BP2 in human BxPC-3 cells assessed as TP53BP2 degradation incubated for 16 hrs by proteomic analysis; assay type: cell-based; how it was run: as §2
BXPC-3 [15] = test: Antiproliferative activity against human BxPC-3 cells assessed as reduction in cell viability incubated for 3 days by MTT assay; assay type: functional, cell-based; conditions: BXPC-3, 72 h
[16] = target: Protein cereblon/Protein PRRC2B (Homo sapiens) (UniProt Q96SW2+Q5JSZ5); test: Protac activity at CRBN/PRRC2B in human BxPC-3 cells assessed as PRRC2B degradation incubated for 16 hrs by proteomic analysis; assay type: cell-based; how it was run: as §1
[17] = target: Protein cereblon/Epithelial discoidin domain-containing receptor 1 (Homo sapiens) (UniProt Q08345+Q96SW2); test: Protac activity at CRBN/DDR1 in human BxPC-3 cells assessed as DDR1 degradation incubated for 16 hrs by proteomic analysis; assay type: cell-based; how it was run: as §1
[18] = target: Protein cereblon/Laminin subunit beta-1 (Homo sapiens) (UniProt P07942+Q96SW2); test: Protac activity at CRBN/LAMB1 in human BxPC-3 cells assessed as LAMB1 degradation incubated for 16 hrs by proteomic analysis; assay type: cell-based; how it was run: as §1
[19] = target: Protein cereblon/Ubiquitin-conjugating enzyme E2 T (Homo sapiens) (UniProt Q96SW2+Q9NPD8); test: Protac activity at CRBN/UBE2T in human BxPC-3 cells assessed as UBE2T degradation incubated for 16 hrs by proteomic analysis; assay type: cell-based; how it was run: as §2
[20] = target: Protein cereblon/Cystatin-C (Homo sapiens) (UniProt P01034+Q96SW2); test: Protac activity at CRBN/CST3 in human BxPC-3 cells assessed as CST3 degradation incubated for 16 hrs by proteomic analysis; assay type: cell-based; how it was run: as §1
Protein cereblon/Cystatin-C (Homo sapiens), sequence (P01034 whole entry, looked up): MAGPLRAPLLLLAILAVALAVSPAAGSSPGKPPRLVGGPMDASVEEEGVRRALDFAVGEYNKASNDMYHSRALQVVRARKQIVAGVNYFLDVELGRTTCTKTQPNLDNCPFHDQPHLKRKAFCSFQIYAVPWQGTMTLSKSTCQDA
Protein cereblon/Cystatin-C (Homo sapiens), sequence (Q96SW2 whole entry, looked up): as the sequence (Q96SW2 whole entry, looked up) above

[21] = target: Protein cereblon/Protein FAM3C (Homo sapiens) (UniProt Q96SW2+Q92520); test: Protac activity at CRBN/FAM3C in human BxPC-3 cells assessed as FAM3C degradation incubated for 16 hrs by proteomic analysis; assay type: cell-based; how it was run: as §1
[22] = target: Protein cereblon/Anamorsin (Homo sapiens) (UniProt Q96SW2+Q6FI81); test: Protac activity at CRBN/CIAPIN1 in human BxPC-3 cells assessed as CIAPIN1 degradation incubated for 16 hrs by proteomic analysis; assay type: cell-based; how it was run: as §1
BXPC-3 [23] = test: Antiproliferative activity against human BxPC-3 cells harboring ZFP91siRNA assessed as reduction in cell viability incubated for 48 hrs by MTT assay; assay type: functional, cell-based; conditions: BXPC-3, 48 h
How it was run: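 BxPC-3 cells were transfected with ZFP91 siRNA or scrambled control siRNA using Lipofectamine RNAiMAX in Opti-MEM, 5 pmol siRNA per complex. Compound was added together with the siRNA complex.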

[24] = Upregulation of ABCB6 protein levels in human BxPC-3 cells incubated for 16 hrs by proteomic analysis; assay type: functional; how it was run: as §2
[25] = target: Protein cereblon/Signal transducer and activator of transcription 3 (Homo sapiens, UniProt P40763+Q96SW2); test: Protac activity at CRBN/STAT3 in human BxPC-3 cells assessed as STAT3 degradation incubated for 16 hrs by proteomic analysis; assay type: cell-based; how it was run: as §2

Protein cereblon/Dynein light chain Tctex-type 1 (Homo sapiens), sequence (P63172 whole entry, looked up): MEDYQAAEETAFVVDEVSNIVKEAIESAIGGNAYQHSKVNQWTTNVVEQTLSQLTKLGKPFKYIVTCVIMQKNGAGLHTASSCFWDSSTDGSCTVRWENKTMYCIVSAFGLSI
Protein cereblon/Dynein light chain Tctex-type 1 (Homo sapiens), sequence (Q96SW2 whole entry, looked up): as the sequence (Q96SW2 whole entry, looked up) above

## O=C1CCC(N2C(=O)c3cccc(NCCCCCC4CCN(CCNC(=O)c5cc6c(o5)C(=O)c5ccccc5C6=O)CC4)c3C2=O)C(=O)N1 (stereo not given)
[1]
  log2FC: -0.97
[2]
  log2FC: -0.74
[3]
  inhibition: Active
[4]
  log2FC: 0.67
[5]
  log2FC: -0.85
[6]
  log2FC: -1.27
[7]
  log2FC: 1.58
[8]
  log2FC: -0.96
[9]
  log2FC: 0.66
BXPC-3 [10]
  inhibition: Active
[11]
  log2FC: 0.6
[12]
  Activity: Active
[13]
  log2FC: -0.9
[14]
  log2FC: -1.02
BXPC-3 [15]
  IC50: 800 nM
[16]
  log2FC: -0.63
[17]
  log2FC: -0.73
[18]
  log2FC: -0.67
[19]
  log2FC: -0.66
[20]
  log2FC: -0.81
[21]
  log2FC: -0.73
[22]
  log2FC: -0.59
BXPC-3 [23]
  IC50: 1200 nM
[24]
  log2FC: 0.68
[25]
  log2FC: -0.69
